Converted amounts (≈) assume the structure as drawn.
How the values were obtained:
Type in all cases: functional
Staphylococcus aureus [1] = assay: In vitro minimum inhibitory concentration (MIC) against Staphylococcus aureus Smith A 9537 at 37 degrees C for 18 hr
Outline: (§1)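 Two-fold serial broth dilution in nutrient broth. Inoculum adjusted to 10^6 cfu/mL. Compounds tested from 0.0005 to 250 µg/mL.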

Klebsiella pneumoniae [2] = assay: In vitro minimum inhibitory concentration (MIC) against Klebsiella pneumoniae A 9664 at 37 degrees C for 18 h.; outline: as §1
Enterococcus faecalis = assay: In vitro minimum inhibitory concentration (MIC) against Enterococcus faecalis A 9808 at 37 degrees C for 18 h.; outline: as §1
Escherichia coli [3] = assay: In vitro minimum inhibitory concentration (MIC) against Escherichia coli A 15119 at 37 degrees C for 18 h.; outline: as §1
Enterococcus faecium = assay: In vitro minimum inhibitory concentration (MIC) against Enterococcus faecium A 24885 at 37 degrees C for 18 h.; outline: as §1
Enterobacter cloacae = assay: In vitro minimum inhibitory concentration (MIC) against Enterobacter cloacae A 9656 at 37 degrees C for 18 h.
Serratia marcescens = assay: In vitro minimum inhibitory concentration (MIC) against Serratia marcescens A 20019 at 37 degrees C for 18 hr; outline: as §1
Pseudomonas aeruginosa [4] = assay: Efficacy on systematic infections against Pseudomonas aeruginosa A 9843 after oral administration in mice; settings: read-out: PD50
Outline: (§2)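 Mice given compound orally after lethal systemic infection. Read-out is the oral dose protecting 50% of mice from death (PD50), reported in mg/kg.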

Staphylococcus aureus [5] = assay: Efficacy on systematic infections against Staphylococcus aureus A 9537 after oral administration in mice; settings: read-out: PD50; outline: as §2
Morganella morganii = assay: In vitro minimum inhibitory concentration (MIC) against Morganella morganii A 15153 at 37 degrees C for 18 h.; outline: as §1
Pseudomonas aeruginosa [6] = assay: In vitro minimum inhibitory concentration (MIC) against Pseudomonas aeruginosa A 9843 at 37 degree C for 18 h; outline: as §1
Escherichia coli [7] = assay: Efficacy on systematic infections against Escherichia coli A 15119 after oral administration in mice; settings: read-out: PD50; outline: as §2
Klebsiella pneumoniae [8] = assay: Efficacy on systematic infections against Klebsiella pneumoniae A 9664 after oral administration in mice; settings: read-out: PD50; outline: as §2

Row | SMILES | MIC (Staphylococcus aureus [1]) [µg/mL] | MIC (Klebsiella pneumoniae [2]) [µg/mL] | MIC (Enterococcus faecalis) [µg/mL] | MIC (Escherichia coli [3]) [µg/mL] | MIC (Enterococcus faecium) [µg/mL] | MIC (Enterobacter cloacae) [µg/mL] | MIC (Serratia marcescens) [µg/mL] | ED50 (Pseudomonas aeruginosa [4]) [mg/kg] | ED50 (Staphylococcus aureus [5]) [mg/kg] | MIC (Morganella morganii) [µg/mL] | MIC (Pseudomonas aeruginosa [6]) [µg/mL] | ED50 (Escherichia coli [7]) [mg/kg] | ED50 (Klebsiella pneumoniae [8]) [mg/kg]
1 | CC(C)(C)n1cc(C(=O)O)c(=O)c2cc(F)c(N3C[C@@H]4C[C@H]3CN4)cc21 | 0.25 (≈ 0.696 µM) | 0.5 (≈ 1.39 µM) | 4 (≈ 11.1 µM) | 2 (≈ 5.56 µM) | 16 (≈ 44.5 µM) | 0.5 (≈ 1.39 µM) | 2 (≈ 5.56 µM) | 23 | 10 | 1 (≈ 2.78 µM) | 1 (≈ 2.78 µM) | – | –
2 | CC[C@H]1CN(c2nc3c(cc2F)c(=O)c(C(=O)O)cn3C(C)(C)C)C[C@H]1N.Cl | 0.015 | 0.13 | 0.25 | 0.13 | 2 | 0.06 | 0.5 | – | – | 0.5 | 1 | – | –
3 | CC(C)(C)n1cc(C(=O)O)c(=O)c2cc(F)c(N3CCC(CN)C3)nc21 (stereo not drawn) | 0.03 (≈ 0.0828 µM) | 0.25 (≈ 0.69 µM) | 0.25 (≈ 0.69 µM) | 0.5 (≈ 1.38 µM) | 2 (≈ 5.52 µM) | 0.5 (≈ 1.38 µM) | 2 (≈ 5.52 µM) | – | – | 1 (≈ 2.76 µM) | 1 (≈ 2.76 µM) | – | –
4 | CCNCC1CCN(c2cc3c(cc2F)c(=O)c(C(=O)O)cn3C(C)(C)C)C1 (stereo not drawn) | 0.06 (≈ 0.154 µM) | 1 (≈ 2.57 µM) | 0.5 (≈ 1.28 µM) | 0.25 (≈ 0.642 µM) | 4 (≈ 10.3 µM) | 0.5 (≈ 1.28 µM) | 8 (≈ 20.5 µM) | – | – | 2 (≈ 5.14 µM) | 8 (≈ 20.5 µM) | – | –
5 | CC(C)(C)n1cc(C(=O)O)c(=O)c2cc(F)c(N3C[C@@H](CN)[C@H](F)C3)nc21.CS(=O)(=O)O | 0.004 | 0.13 | 0.03 | 0.06 | 0.25 | 0.06 | 1 | 18 | 0.8 | 0.5 | 0.5 | – | –
6 | CC(C)(C)n1cc(C(=O)O)c(=O)c2cc(F)c(N3C4CCC3CNC4)nc21.CS(=O)(=O)O | 0.06 | 0.13 | 0.5 | 0.06 | 4 | 0.25 | 0.5 | – | – | 0.5 | 2 | – | –
7 | CC(C)(C)n1cc(C(=O)O)c(=O)c2cc(F)c(N3CCNC(CF)C3)cc21 (stereo not drawn) | 0.13 (≈ 0.343 µM) | 0.13 (≈ 0.343 µM) | 2 (≈ 5.27 µM) | 0.25 (≈ 0.659 µM) | 8 (≈ 21.1 µM) | 0.13 (≈ 0.343 µM) | 1 (≈ 2.64 µM) | – | – | 0.5 (≈ 1.32 µM) | 4 (≈ 10.5 µM) | – | –
8 | CC(C)(C)n1cc(C(=O)O)c(=O)c2cc(F)c(N3CCNC(c4ccccc4)C3)cc21.CS(=O)(=O)O (stereo not drawn) | 0.06 | 0.25 | 0.5 | 0.06 | 4 | 0.13 | 2 | – | – | 0.5 | 1 | – | –
9 | CN(C)C1CCN(c2nc3c(cc2F)c(=O)c(C(=O)O)cn3C(C)(C)C)C1 (stereo not drawn) | 0.03 (≈ 0.0797 µM) | 0.13 (≈ 0.345 µM) | 0.5 (≈ 1.33 µM) | 0.25 (≈ 0.664 µM) | 8 (≈ 21.3 µM) | 1 (≈ 2.66 µM) | 1 (≈ 2.66 µM) | – | – | 0.5 (≈ 1.33 µM) | 1 (≈ 2.66 µM) | – | –
10 | CC(C)(C)n1cc(C(=O)O)c(=O)c2cc(F)c(N3CC4CCC(C3)N4)nc21.CS(=O)(=O)O | 0.06 | 0.13 | 1 | 0.13 | 4 | 0.25 | 1 | – | – | 0.5 | 4 | – | –
11 | CC(C)(C)n1cc(C(=O)O)c(=O)c2cc(F)c(N3CC4CCC3CN4)nc21 (stereo not drawn) | 0.03 (≈ 0.0801 µM) | 0.13 (≈ 0.347 µM) | 0.5 (≈ 1.34 µM) | 0.13 (≈ 0.347 µM) | 2 (≈ 5.34 µM) | 0.06 (≈ 0.16 µM) | 1 (≈ 2.67 µM) | – | – | 1 (≈ 2.67 µM) | 1 (≈ 2.67 µM) | – | –
12 | CC(C)(C)n1cc(C(=O)O)c(=O)c2cc(F)c(N3C[C@@H]4C[C@H]3CN4)nc21 | 0.13 (≈ 0.361 µM) | 0.13 (≈ 0.361 µM) | 1 (≈ 2.77 µM) | 0.13 (≈ 0.361 µM) | 4 (≈ 11.1 µM) | 0.25 (≈ 0.694 µM) | 2 (≈ 5.55 µM) | 14 | 0.5 | 0.13 (≈ 0.361 µM) | 0.5 (≈ 1.39 µM) | 4 | 10.8
13 | CNC1CCN(c2nc3c(cc2F)c(=O)c(C(=O)O)cn3C(C)(C)C)C1 (stereo not drawn) | 0.06 (≈ 0.166 µM) | 0.13 (≈ 0.359 µM) | 0.5 (≈ 1.38 µM) | 0.06 (≈ 0.166 µM) | 8 (≈ 22.1 µM) | 0.06 (≈ 0.166 µM) | 1 (≈ 2.76 µM) | – | – | 0.5 (≈ 1.38 µM) | 2 (≈ 5.52 µM) | – | –
14 | CC(C)(C)n1cc(C(=O)O)c(=O)c2cc(F)c(N3CCNC(c4ccccc4)C3)nc21.CS(=O)(=O)O (stereo not drawn) | 0.03 | 0.06 | 1 | 0.06 | 8 | 0.06 | 2 | – | – | 1 | 4 | – | –
15 | CC(C)(C)n1cc(C(=O)O)c(=O)c2cc(F)c(N3C[C@@H](N)[C@H](F)C3)nc21.CS(=O)(=O)O | 0.003 | 0.5 | 0.25 | 0.5 | 2 | 0.5 | 0.5 | – | – | 0.5 | 2 | – | –
16 | CC(C)(C)n1cc(C(=O)O)c(=O)c2cc(F)c(N3CCC(CN)C3)cc21 (stereo not drawn) | 0.03 (≈ 0.083 µM) | 0.25 (≈ 0.692 µM) | 0.25 (≈ 0.692 µM) | 0.25 (≈ 0.692 µM) | 0.5 (≈ 1.38 µM) | 0.25 (≈ 0.692 µM) | 2 (≈ 5.53 µM) | – | – | 2 (≈ 5.53 µM) | 0.5 (≈ 1.38 µM) | – | –
17 | CC1CN(c2nc3c(cc2F)c(=O)c(C(=O)O)cn3C(C)(C)C)CCN1C (stereo not drawn) | 0.13 (≈ 0.345 µM) | 0.13 (≈ 0.345 µM) | 1 (≈ 2.66 µM) | 0.03 (≈ 0.0797 µM) | 4 (≈ 10.6 µM) | 0.06 (≈ 0.159 µM) | 1 (≈ 2.66 µM) | – | – | 1 (≈ 2.66 µM) | 4 (≈ 10.6 µM) | – | –
18 | CC[C@H]1CN(c2nc3c(cc2F)c(=O)c(C(=O)O)cn3C(C)(C)C)C[C@@H]1N.CS(=O)(=O)O | 0.015 | 0.06 | 0.13 | 0.03 | 2 | 0.03 | 0.25 | – | – | 0.25 | 1 | – | –
19 | CC(C)(C)n1cc(C(=O)O)c(=O)c2cc(F)c(N3CC4CCC3CN4)cc21 (stereo not drawn) | 0.13 (≈ 0.348 µM) | 0.25 (≈ 0.669 µM) | 1 (≈ 2.68 µM) | 0.5 (≈ 1.34 µM) | 4 (≈ 10.7 µM) | 0.25 (≈ 0.669 µM) | 2 (≈ 5.36 µM) | – | – | 1 (≈ 2.68 µM) | 2 (≈ 5.36 µM) | – | –
20 | CN1C2CCC1CN(c1nc3c(cc1F)c(=O)c(C(=O)O)cn3C(C)(C)C)C2.CS(=O)(=O)O | 0.25 | 0.1 | 2 | 0.5 | 16 | 0.25 | 2 | – | – | 2 | 4 | – | –
